In ChEMBL document CHEMBL5661974, “Pharmacologic characterization of a potent inhibitor of class I phosphatidylinositide 3-kinases” (Cancer Res, 2007):
Active and inactive are the calls of the source. The rule behind the calls is not given here.

Legend:
[1] = Half life in BALB/C mouse spleen at 2.5 mg/kg, iv by LC-MS/MS analysis; assay type: ADME, organism-based
How it was run: (§1)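 Female BALB/c mice, 6–8 weeks old, given 2.5 mg/kg i.v. in 10% DMSO, 0.5% Tween 20 in saline. Plasma came from serial bleeds; tissues were homogenized in 2 or 3 volumes PBS. Samples were methanol-precipitated with an analogue internal standard, then LC-MS/MS by multiple reaction monitoring against an 8-point external calibration of 2–20,000 nmol/L. Parameters came from WinNonlin noncompartmental analysis, model 201 for plasma and model 200 for tissues.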

[2] = Tmax in BALB/C mouse plasma at 2.5 mg/kg, iv by LC-MS/MS analysis; assay type: ADME, organism-based; how it was run: as §1
[3] = Antitumor activity against PIK3CA mutant human […] cells xenografted female Ncr model assessed as T/C at 100 mg/kg, ip administered twice a daily for 16 days relative to control; assay type: functional; settings: time 16 day
PC-3 [4] = assay: Antiproliferative activity against human PC-3 cells harboring PTEN deletion assessed as cell growth inhibition incubated for 96 hrs by SRB assay; assay type: functional
IGROV-1 = assay: Antiproliferative activity against human IGROV-1 cells harboring PI3KCA/PTEN mutant assessed as cell growth inhibition incubated for 96 hrs by SRB assay; assay type: functional
MDA-MB-468 = assay: Antiproliferative activity against human MDA-MB-468 cells harboring PTEN deletion assessed as cell growth inhibition incubated for 96 hrs by SRB assay; assay type: functional
PC-3 [5] = assay: Antitumor activity against PTEN null human PC-3 cells xenografted male Ncr model assessed as T/C at 30 mg/kg, ip administered twice a daily for 14 days relative to control; assay type: functional; settings: time 14 day
HCT-116 = assay: Antitumor activity against PIK3CA mutant human HCT-116 cells xenografted female Ncr model assessed as T/C at 30 mg/kg, ip administered once a daily for 21 days relative to control; assay type: functional; settings: time 21 day
[6] = Drug metabolism in mouse microsomes incubated for 30 mins by LC-MS/MS analysis; assay type: ADME, Microsome; settings: read-out: Drug metabolism
How it was run: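 Mouse or human microsomes incubated 30 min with inhibitor at 1 or 10 μmol/L. Metabolite detection by LC-MS/MS on an ion trap, with a 10–90% methanol gradient over 6 min and scan range 50–1,000 amu.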

A549 = assay: Antiproliferative activity against human A549 cells harboring AKT assessed as cell growth inhibition incubated for 96 hrs by SRB assay; assay type: functional
OVCAR-3 = settings: Homo sapiens, dose 100.0 mg/kg, route ip
[7] = AUClast in BALB/C mouse spleen at 2.5 mg/kg, iv by LC-MS/MS analysis; assay type: ADME, organism-based; how it was run: as §1
[8] = Inhibition of recombinant human PI3K in cricetulus griseus CHO cells expressing GFP-tagged AKT3 assessed as translocation to the plasma membrane following IGF-1 stimulation by fluorescence assay
How it was run: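 CHO cells expressing GFP-tagged AKT1, AKT2, AKT3 or PDK1, held in 0.05% serum with 0.1% BSA and stimulated with 100 nmol/L IGF-1. Plasma-membrane translocation was read by automated fluorescence imaging, with IC50 from concentration-response curves; Z' above 0.5.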

PC-3 [9] = assay: Antitumor activity against PTEN null human PC-3 cells xenografted male Ncr model assessed as body weight loss at 30 mg/kg, ip administered once a daily for 14 days relative to control; settings: time 14 day

half-life [1]: 1.3 h
Tmax [2]: 0 h
GI50 (PC-3 [4]): 100 nM
GI50 (MDA-MB-468): 690 nM
metabolised at 0.5 h [6]: > 70%
GI50 (A549): 210 nM
AUC(0-t) [7]: 0.406 µM·h
IC50 [8]: 11 nM
SMILES: Oc1cccc(-c2nc(N3CCOCC3)c3oc4ncccc4c3n2)c1 [PI-103]
T/C [3]: 36%
GI50 (IGROV-1): 60 nM
T/C (PC-3 [5]): 43.3%
T/C (HCT-116): 98.6%
inhibition (OVCAR-3): Active
Body weight loss (PC-3 [9]): <15%
